Screening results deposited in PubChem by several laboratories.
ALR H2O2 inh: inhibitors of human ALR sulfhydryl oxidase, primary screen, biochemical, H2O2 detection, HRP-luminol luminescence, single point; inhibition, % (concentration not given with the values); FAD-linked sulfhydryl oxidase ALR (Homo sapiens), P55789; hit rate 3.8% among 290,000; purified ALR, DTT oxidation;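 active = mean replicate inhibition above about 79%, with every replicate also reaching it, limit read from the data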
Target sequence (P55789 whole entry, looked up): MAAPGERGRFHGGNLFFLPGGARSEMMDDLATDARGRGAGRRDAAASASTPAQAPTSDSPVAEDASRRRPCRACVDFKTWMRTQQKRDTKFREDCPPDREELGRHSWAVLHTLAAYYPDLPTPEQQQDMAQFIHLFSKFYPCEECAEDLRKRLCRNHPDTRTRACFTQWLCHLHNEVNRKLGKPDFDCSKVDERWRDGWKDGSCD
PfM18AAP inh-1: PfM18AAP inhibitors, malaria aminopeptidase, primary screen, biochemical, QFRET, recombinant enzyme. H-Glu-NHMec fluorogenic cleavage. inhibition, % at 7.35 µM. hit rate 1.2% among 290,000. M18 aspartyl aminopeptidase (Plasmodium falciparum 3D7);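 active = inhibition above the campaign mean inhibition over all tested compounds plus 3 SD, cut at about 28% in these data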;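 also: 0% = plate median of test compound wells and 100% = 2 mM ZnCl2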
EBNA-1 inh: EBNA-1 DNA-binding inhibitors, primary screen, biochemical, fluorescence polarization. inhibition, % at 14.8 µM. hit rate 0.34% among 300,000; in the data active = inhibition above about 28%
ZTA DNA inh: blocks Epstein-Barr virus ZTA, an EBNA-1 counter-screen. inhibition, % at 11 µM. hit rate 0.15% among 320,000. ZTA-DNA binding, fluorescence polarization; in the data active = inhibition above about 33%
HCV NS3 hel inh: inhibitors of HCV NS3 helicase, primary screen, biochemical, Cy5 molecular beacon fluorescence. Hepatitis C virus NS3 helicase. NS3 helicase DNA unwinding. inhibition, % at 10.9 µM. hit rate 0.56% among 290,000. AID 1800, 2009;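 active = inhibition above the mean of all tested compounds plus 3 SD, set per campaign, cut at about 35% in these data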;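 also: 0% = DMSO wells and 100% = thioflavine S control wells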
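Measured by: Cy5 fluorescence, 0 and 60 min reads / Assay system: NS3 helicase fragment of HCV / Control set: low DMSO, high thioflavine S at 110 µM / Times: 1 h reaction at 25 °C, ATP-initiated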
HCV core dimer: inhibitors of HCV core protein dimerization, primary screen, biochemical, TR-FRET, high-throughput; AID 1899, 2009; TR-FRET GST/Flag-core106 dimerization, 1536-well; inhibition, % at 5 µM; hit rate 0.33% among 300,000;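 active = inhibition above the mean of all tested compounds plus 3 SD, set per screening campaign, cut at about 45% in these data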
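Assay system: Tagged HCV core106 pair (GST and Flag) | Buffer or medium: KF-containing HEPES buffer, pH 7.45, DTT, CHAPS, BSA | Also added: Eu donor and XL665 acceptor anti-tag antibodies | Dosing: One concentration, 5 µM, in 0.5% DMSO | Timing: 4 h at 22.5 °C | Technique: TR-FRET 671 and 617 nm emission | Repeats: Singlicate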
PfM18AAP inh-2: PfM18AAP inhibitors, malaria aminopeptidase, confirmation, biochemical, QFRET, recombinant enzyme, triplicate; shares compounds with PfM18AAP inh-1; H-Glu-NHMec fluorogenic cleavage; inhibition, % at 7.35 µM; hit rate 28% among 2,400; AID 2170, 2009;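 active = mean inhibition over replicate wells above the hit cutoff set for the earlier primary screen, cut at about 29% in these data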;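 also: 0% = median of test compound wells and 100% = 2 mM ZnCl2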
CTSL1 counter: cathepsin L1 inhibitors, retest, confirmation, counter-screen for PFM18AAP inhibitor project, biochemical, QFRET, triplicate | AID 2178, 2009 | 2,400 tested, under 10 active | shares compounds with PfM18AAP inh-1 | purified cathepsin L1, Z-Leu-Arg-MCA fluorescence | inhibition, % at 5.96 µM;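 active = average inhibition across replicates above the hit cutoff set in the earlier primary screen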;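 also: 0% = median of test compound wells and 100% = Z-Phe-Ala-diazomethylketone 1 µM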
Target sequence (P07711 whole entry, looked up): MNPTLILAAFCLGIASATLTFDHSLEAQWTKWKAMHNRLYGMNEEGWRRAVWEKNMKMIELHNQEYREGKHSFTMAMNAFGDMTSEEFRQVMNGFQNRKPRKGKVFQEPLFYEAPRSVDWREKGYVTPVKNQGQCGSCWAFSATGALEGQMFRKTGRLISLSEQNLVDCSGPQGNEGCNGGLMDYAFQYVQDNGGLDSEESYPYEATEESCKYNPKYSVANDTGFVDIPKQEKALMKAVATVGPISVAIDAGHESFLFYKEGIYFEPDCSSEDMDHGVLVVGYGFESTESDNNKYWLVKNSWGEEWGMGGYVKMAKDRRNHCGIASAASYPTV
Starred values were filed as active, the others as inactive; ? = inconclusive; / = no result given. Compounds with a hit are over-represented: about 5.2% of the library has one in this group of screens.

SMILES	ALR H2O2 inh	PfM18AAP inh-1	EBNA-1 inh	ZTA DNA inh	HCV NS3 hel inh	HCV core dimer	PfM18AAP inh-2	CTSL1 counter
CS(=O)(=O)CC(=O)Nc1ccc2nc3n(c(=O)c2c1)CCCCC3	22	0	-4	-5	-1	-2	/	/
O=C(Cn1sc2ccccc2c1=O)NC12CC3CC(CC(C3)C1)C2	/	34*	-8	-3	2	-9	21	1
COc1cc(/C=N/n2c(-c3ccccc3)n[nH]c2=S)cc(OC)c1O	36	32*	6	-3	3	-6	-7	-3
O=C(N/N=C/c1ccc(N2CCOCC2)cc1)c1ccc(NS(=O)(=O)c2cccs2)cc1	17	-6	-9	2	2	6	/	/
COc1ccc(OC)c(C2CC(=O)N3CN(c4ccccc4)CSC3=C2C#N)c1 (centres undefined)	-6	25	6	-12	18	25	/	/
COc1ccc(-c2nnc(SCC(=O)Nc3cc(C)on3)o2)cc1	-1	21	3	16	5	5	/	/
CCN(CC)c1ccc2c(c1)OC(N)=C(C#N)C2c1cccnc1 (centres undefined)	5	45*	0	-19	5	-8	9	1
CCc1nnc(N/N=C/c2ccc(N3CCC(C)CC3)c([N+](=O)[O-])c2)n1N	-6	48*	-1	5	-1	-10	-26	-9
Cc1ccc(-c2nc(N/N=C/c3cccnc3)c3ccccc3n2)cc1	2	43*	-9	8	4	-4	-33	6
COc1cccc(CNS(=O)(=O)c2ccc3c(c2)N(C)CCO3)c1	14	0	10	1	6	9	/	/
COc1cccc(-c2nc(CS(=O)(=O)CC(=O)Nc3c(C)cccc3C)c(C)o2)c1	11	0	2	1	-1	1	/	/
O=C(Nc1cccc(Cl)c1)N(CCN1CCOCC1)Cc1ccccc1F	-5	71*	-1	9	-2	-1	-30	2
Cc1cccc2sc(NNC(=O)C3COc4ccccc4O3)nc12 (centres undefined)	100*	36*	-6	-25	-5	2	-23	2
CCN(CCCNC(=O)C1CCC(=O)N1C1CCCC1)c1cccc(C)c1 (centres undefined)	/	54*	18	0	-5	-3	-24	6
O=C1/C(=C\c2ccc(O)c(O)c2)N=C2CCCCCN12	99*	65*	0	4	-4	-16	56*	4
COc1cc(/C=N/NC(=O)c2ccncc2)ccc1OC(=O)c1cc(OC)c(OC)c(OC)c1	/	0	9	8	-8	13	/	/
Cc1cc(SCC(=O)N/N=C/c2ccc(O)c(O)c2)nc2ccccc12	/	56*	-6	3	-5	-11	43*	2
O=C(c1cn(Cc2ccccc2)nc1-c1ccccc1)N1CCN(c2ccccn2)CC1	0	/	/	3	/	/	/	/
CCC(=O)NNc1nc2c(F)cc(F)cc2s1	/	44*	3	17	-7	-12	13	-4
COc1ccc(-c2csc(NC(=O)CCN3C(=O)C4CC=CCC4C3=O)n2)cc1OC (centres undefined)	-6	/	-3	-7	/	1	/	/
COc1ccc(OC)c(NC(=O)NNC(=O)c2cc3occc3[nH]2)c1	53	56*	-3	11	10	-6	35*	1
O=C(NC(=S)Nc1ccc(S(=O)(=O)Nc2ncccn2)cc1)c1ccc(Br)cc1	5	-11	5	-3	-10	0	/	/
COc1ccc(C(=O)Nc2ccc(C(=O)c3ccccc3)cc2)cc1	7	/	11	10	/	8	/	/
CC(C)(C)C1CCC(=NNc2ncc(C(F)(F)F)cc2Cl)CC1 (centres undefined)	-2	33*	7	3	-1	-2	3	4
CC(NC(=O)C1=CC=CN2CCS(=O)(=O)N=C12)c1ccc(Cl)cc1Cl (centres undefined)	/	/	/	12	/	/	/	/
SMILES	ALR H2O2 inh	PfM18AAP inh-1	EBNA-1 inh	ZTA DNA inh	HCV NS3 hel inh	HCV core dimer	PfM18AAP inh-2	CTSL1 counter
CSc1nc2ccc3nc(NC(=O)c4cccs4)sc3c2s1	1	1	-7	11	-33	13	/	/
COCc1nc2oc3ccccc3c(=O)c2cc1C(=O)OC	-5	1	12	7	-3	5	/	/
CN1CCN(NC(=O)CN2C(=O)S/C(=C\c3c(Cl)cccc3Cl)C2=O)CC1	4	42*	-2	5	30	-2	-30	0
NC(=O)C1CCN(C(=O)C2CC(=O)N(Cc3ccccc3)C2)CC1 (centres undefined)	-2	/	/	-5	/	/	/	/
C=CCn1c(-c2sc3nc(C)cc(C)c3c2N)n[nH]c1=S	62	43*	-2	-5	27	-16	13	3
CCOc1ccc(C(=S)N2CCN(C)CC2)cc1	/	48*	4	5	8	5	4	0
COc1ccc(CCNC(=O)Cc2c(Cl)cccc2Cl)cc1	/	2	-1	-6	10	-2	/	/
O=C(NNc1nc2c(F)cc(F)cc2s1)C1=COCCO1	98*	33*	-6	-8	9	-6	-5	0
Cc1ccc(-n2nc3ccc(N)cc3n2)cc1Cl	-1	32*	0	4	23	5	-42	-1
CCCOC(=O)Nc1ccc(S(=O)(=O)Nc2ncccn2)cc1	/	-2	-5	10	6	1	/	/
O=C(CN1C(=O)c2ccccc2S1(=O)=O)c1ccc(O)c(O)c1	?	47*	-9	-8	-5	1	35*	5
CCOC(=O)C(=O)N/N=C/c1ccc(F)cc1	-11	5	7	2	-18	-7	/	/
CCN1CCc2nc3sc(C(=O)N4CCc5ccccc5C4)c(N)c3cc2C1	/	35*	-14	-8	-34	-9	-10	-1
CCOc1ccc(S(=O)(=O)N2CCCC(C(=O)NCCN3CCOCC3)C2)cc1Cl (centres undefined)	-7	-6	-9	-9	4	-10	/	/
Nc1nc(Nc2ccc(Cl)cc2)n[nH]1	99*	32*	-3	-4	-4	-5	0	-2
CC1SC(=S)N(c2ccc(N(C)C)cc2)C1=O (centres undefined)	99*	33*	-12	5	-7	-4	10	-1
Cc1ccc(C(=O)CSc2nnc(C3CC3)n2C2CC2)s1	6	/	/	-26	/	/	/	/
O=C1CC(N2CCN(c3ccc(O)cc3)CC2)C(=O)N1c1ccc2c(c1)OCO2 (centres undefined)	99*	32*	-4	4	6	1	-16	0
CCCCc1ccc(/C=C2\C(=O)c3ccccc3C(O)=C2C(=O)OCC)cc1	-11	-8	-7	12	23	-3	/	/
